# Test results from ChEMBL document CHEMBL4393701, “Appendix A. dithioloquinolinethiones as new potential multitargeted antibacterial and antifungal agents: Synthesis, biological evaluation and molecular docking studies” (2019).
# How the values were obtained:
# Bacillus cereus [1] = assay: Bactericidal activity against Bacillus cereus clinical isolate incubated for 24 hrs followed by re-plating on tryptic soy broth; format: functional
# Outline: (§1)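 Bacteria were grown in tryptic soy broth, 1.0×10^4 CFU per well, with compounds in 5% DMSO at 0.001-1.0 mg/ml for 24 h at 37 °C. Then 10 µL was subcultured into fresh TSB. MBC is the lowest concentration showing no growth after subculture, taken as 99.5% kill of the original inoculum. Duplicates, repeated three times.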
# Micrococcus flavus [2] = assay: Bactericidal activity against Micrococcus flavus ATCC 10240 incubated for 24 hrs followed by re-plating on tryptic soy broth; format: functional; conditions: ATCC 10240, 24 h; outline: as §1
# Aspergillus ochraceus [3] = assay: Fungicidal activity against Aspergillus ochraceus ATCC 12066 incubated for 72 hrs followed by sub-culturing on broth malt medium and measured after 72 hrs; format: functional; conditions: ATCC 12066, 72 h
# Outline: (§2)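 After 72 h exposure in malt broth, 2 µL from test wells was subcultured into wells holding 100 µL broth and incubated a further 72 h at 28 °C. MFC is the lowest concentration with no visible growth, taken as 99.5% kill of the original inoculum. Three independent experiments in duplicate.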
# Staphylococcus aureus [4] = assay: Antibacterial activity against Staphylococcus aureus ATCC 6538 after 24 hrs by iodonitrotetrazolium chloride dye based microdilution method; format: functional; conditions: ATCC 6538, 24 h
# Outline: (§3)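 Fresh overnight cultures adjusted spectrophotometrically to 1×10^5 CFU/mL, giving 1.0×10^4 CFU per well in tryptic soy broth. Compounds were dissolved in 5% DMSO and tested at 0.001-1.0 mg/ml by serial dilution; 5% DMSO was the negative control. After 24 h at 37 °C, 0.2 mg/mL INT solution was added for 30 min at 37 °C and OD read at 655 nm. MIC is the lowest concentration giving significant growth inhibition versus the positive control. Duplicates, repeated three times.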
# Aspergillus fumigatus [5] = assay: Antifungal activity against Aspergillus fumigatus ATCC 1022 after 72 hrs by microdilution technique; format: functional; conditions: ATCC 1022, 72 h
# Outline: (§4)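 Spores were washed off malt agar with 0.85% saline containing 0.1% Tween 80 and adjusted to about 1.0×10^5 per well. Compounds in 5% DMSO were serially diluted (0.001-1.0 mg/ml) in malt broth with inoculum. Plates were shaken at 160 rpm for 72 h at 28 °C. MIC is the lowest concentration without visible growth under a binocular microscope. Three independent experiments in duplicate.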
# Aspergillus ochraceus [6] = assay: Antifungal activity against Aspergillus ochraceus ATCC 12066 after 72 hrs by microdilution technique; format: functional; conditions: ATCC 12066, 72 h; outline: as §4
# [7] = Antifungal activity against Penicillium funiculosum ATCC 36839 after 72 hrs by microdilution technique; format: functional; conditions: Talaromyces pinophilus, ATCC 36839, 72 h; outline: as §4
# Listeria monocytogenes [8] = assay: Antibacterial activity against Listeria monocytogenes NCTC 7973 after 24 hrs by iodonitrotetrazolium chloride dye based microdilution method; format: functional; conditions: NCTC 7973, 24 h; outline: as §3
# Enterobacter cloacae [9] = assay: Bactericidal activity against Enterobacter cloacae incubated for 24 hrs followed by re-plating on tryptic soy broth; format: functional; outline: as §1
# Escherichia coli [10] = assay: Antibacterial activity against Escherichia coli ATCC 35210 after 24 hrs by iodonitrotetrazolium chloride dye based microdilution method; format: functional; conditions: ATCC 35210, 24 h; outline: as §3
# Aspergillus versicolor [11] = assay: Fungicidal activity against Aspergillus versicolor ATCC 11730 incubated for 72 hrs followed by sub-culturing on broth malt medium and measured after 72 hrs; format: functional; conditions: ATCC 11730, 72 h; outline: as §2
# Penicillium ochrochloron [12] = assay: Fungicidal activity against Penicillium ochrochloron ATCC 9112 incubated for 72 hrs followed by sub-culturing on broth malt medium and measured after 72 hrs; format: functional; conditions: ATCC 9112, 72 h; outline: as §2
# Staphylococcus aureus [13] = assay: Bactericidal activity against Staphylococcus aureus ATCC 6538 incubated for 24 hrs followed by re-plating on tryptic soy broth; format: functional; conditions: ATCC 6538, 24 h; outline: as §1
# Salmonella typhimurium [14] = assay: Antibacterial activity against Salmonella typhimurium ATCC 13311 after 24 hrs by iodonitrotetrazolium chloride dye based microdilution method; format: functional, Salmonella enterica subsp. enterica serovar Typhimurium; conditions: Salmonella enterica, ATCC 13311, 24 h; outline: as §3
# Enterobacter cloacae [15] = assay: Antibacterial activity against Enterobacter cloacae clinical isolate after 24 hrs by iodonitrotetrazolium chloride dye based microdilution method; format: functional; outline: as §3
# Salmonella typhimurium [16] = assay: Bactericidal activity against Salmonella typhimurium ATCC 13311 incubated for 24 hrs followed by re-plating on tryptic soy broth; format: functional, Salmonella enterica subsp. enterica serovar Typhimurium; conditions: Salmonella enterica, ATCC 13311, 24 h; outline: as §1
# Escherichia coli [17] = assay: Bactericidal activity against Escherichia coli ATCC 35210 incubated for 24 hrs followed by re-plating on tryptic soy broth; format: functional; conditions: ATCC 35210, 24 h; outline: as §1
# Trichoderma viride [18] = assay: Antifungal activity against Trichoderma viride IAM 5061 after 72 hrs by microdilution technique; format: functional; conditions: IAM 5061, 72 h; outline: as §4
# Penicillium cyclopium [19] = assay: Antifungal activity against Penicillium verrucosum var. cyclopium food isolate after 72 hrs by microdilution technique; format: functional; outline: as §4
# Pseudomonas aeruginosa [20] = assay: Antibacterial activity against Pseudomonas aeruginosa ATCC 27853 after 24 hrs by iodonitrotetrazolium chloride dye based microdilution method; format: functional; conditions: ATCC 27853, 24 h; outline: as §3
# [21] = Fungicidal activity against Penicillium funiculosum ATCC 36839 incubated for 72 hrs followed by sub-culturing on broth malt medium and measured after 72 hrs; format: functional; conditions: Talaromyces pinophilus, ATCC 36839, 72 h; outline: as §2
# Bacillus cereus [22] = assay: Antibacterial activity against Bacillus cereus clinical isolate after 24 hrs by iodonitrotetrazolium chloride dye based microdilution assay; format: functional; outline: as §3
# Pseudomonas aeruginosa [23] = assay: Bactericidal activity against Pseudomonas aeruginosa ATCC 27853 incubated for 24 hrs followed by re-plating on tryptic soy broth; format: functional; conditions: ATCC 27853, 24 h; outline: as §1
# Trichoderma viride [24] = assay: Fungicidal activity against Trichoderma viride IAM 5061 incubated for 72 hrs followed by sub-culturing on broth malt medium and measured after 72 hrs; format: functional; conditions: IAM 5061, 72 h; outline: as §2
# Listeria monocytogenes [25] = assay: Bactericidal activity against Listeria monocytogenes NCTC 7973 incubated for 24 hrs followed by re-plating on tryptic soy broth; format: functional; conditions: NCTC 7973, 24 h; outline: as §1
# Aspergillus fumigatus [26] = assay: Fungicidal activity against Aspergillus fumigatus ATCC 1022 incubated for 72 hrs followed by sub-culturing on broth malt medium and measured after 72 hrs; format: functional; conditions: ATCC 1022, 72 h; outline: as §2
# Penicillium cyclopium [27] = assay: Fungicidal activity against Penicillium verrucosum var. cyclopium food isolate incubated for 72 hrs followed by sub-culturing on broth malt medium and measured after 72 hrs; format: functional; outline: as §2
# Micrococcus flavus [28] = assay: Antibacterial activity against Micrococcus flavus ATCC 10240 after 24 hrs by iodonitrotetrazolium chloride dye based microdilution method; format: functional; conditions: ATCC 10240, 24 h; outline: as §3
# Aspergillus niger [29] = assay: Fungicidal activity against Aspergillus niger ATCC 6275 incubated for 72 hrs followed by sub-culturing on broth malt medium and measured after 72 hrs; format: functional; conditions: ATCC 6275, 72 h; outline: as §2
# Penicillium ochrochloron [30] = assay: Antifungal activity against Penicillium ochrochloron ATCC 9112 after 72 hrs by microdilution technique; format: functional; conditions: ATCC 9112, 72 h; outline: as §4
# Aspergillus niger [31] = assay: Antifungal activity against Aspergillus niger ATCC 6275 after 72 hrs by microdilution technique; format: functional; conditions: ATCC 6275, 72 h; outline: as §4
# Aspergillus versicolor [32] = assay: Antifungal activity against Aspergillus versicolor ATCC 11730 after 72 hrs by microdilution method; format: functional; conditions: ATCC 11730, 72 h; outline: as §4
Structure (SMILES),MBC (Bacillus cereus [1]) [µM],MBC (Micrococcus flavus [2]) [µM],MFC (Aspergillus ochraceus [3]) [×10⁻² mM],MIC (Staphylococcus aureus [4]) [µM],MIC (Aspergillus fumigatus [5]) [×10⁻² mM],MIC (Aspergillus ochraceus [6]) [×10⁻² mM],MIC [7] [×10⁻² mM],MIC (Listeria monocytogenes [8]) [µM],MBC (Enterobacter cloacae [9]) [µM],MIC (Escherichia coli [10]) [µM],MFC (Aspergillus versicolor [11]) [×10⁻² mM],MFC (Penicillium ochrochloron [12]) [×10⁻² mM],MBC (Staphylococcus aureus [13]) [µM],MIC (Salmonella typhimurium [14]) [µM],MIC (Enterobacter cloacae [15]) [µM],MBC (Salmonella typhimurium [16]) [µM],MBC (Escherichia coli [17]) [µM],MIC (Trichoderma viride [18]) [×10⁻² mM],MIC (Penicillium cyclopium [19]) [×10⁻² mM],MIC (Pseudomonas aeruginosa [20]) [µM],other results
CCOc1ccc2c(c1)-c1c(ssc1=S)C(C)(C)N2,59,59,23.6,29.5,5.9,11.8,11.8,29.5,59,29.5,11.8,1.57,59,29.5,29.5,59,59,1.18,8.85,29.5,MFC [21]: 23.6 ×10⁻² mM; MIC (Bacillus cereus [22]): 29.5 µM; MBC (Pseudomonas aeruginosa [23]): 59 µM; MFC (Trichoderma viride [24]): 2.95 ×10⁻² mM; MBC (Listeria monocytogenes [25]): 59 µM; MFC (Aspergillus fumigatus [26]): 11.8 ×10⁻² mM; MFC (Penicillium cyclopium [27]): 23.6 ×10⁻² mM; MIC (Micrococcus flavus [28]): 29.5 µM; MFC (Aspergillus niger [29]): 11.8 ×10⁻² mM; MIC (Penicillium ochrochloron [30]): 0.79 ×10⁻² mM; MIC (Aspergillus niger [31]): 4.32 ×10⁻² mM; MIC (Aspergillus versicolor [32]): 5.9 ×10⁻² mM
CC1(C)c2ssc(=S)c2-c2ccccc2N1C(=O)CN1C(=O)CCC1=O,74.2,74.2,29.7,37.1,11.1,14.8,11.1,37.1,74.2,37.1,29.7,1.98,74.2,37.1,37.1,74.2,74.2,1.48,14.8,37.1,MFC [21]: 29.7 ×10⁻² mM; MIC (Bacillus cereus [22]): 37.1 µM; MBC (Pseudomonas aeruginosa [23]): 74.2 µM; MFC (Trichoderma viride [24]): 1.98 ×10⁻² mM; MBC (Listeria monocytogenes [25]): 74.2 µM; MFC (Aspergillus fumigatus [26]): 14.8 ×10⁻² mM; MFC (Penicillium cyclopium [27]): 29.7 ×10⁻² mM; MIC (Micrococcus flavus [28]): 37.1 µM; MFC (Aspergillus niger [29]): 14.8 ×10⁻² mM; MIC (Penicillium ochrochloron [30]): 0.99 ×10⁻² mM; MIC (Aspergillus niger [31]): 7.42 ×10⁻² mM; MIC (Aspergillus versicolor [32]): 14.8 ×10⁻² mM
CCOc1ccc2c(c1)-c1c(ssc1=S)C(C)(C)N2C(=O)c1ccc(Cl)c([N+](=O)[O-])c1,60.9,60.9,3.04,30.4,4.46,1.62,3.04,30.4,60.9,30.4,24.3,1.62,60.9,30.4,30.4,60.9,60.9,1.22,24.3,30.4,MFC [21]: 6.09 ×10⁻² mM; MIC (Bacillus cereus [22]): 30.4 µM; MBC (Pseudomonas aeruginosa [23]): 60.9 µM; MFC (Trichoderma viride [24]): 1.62 ×10⁻² mM; MBC (Listeria monocytogenes [25]): 60.9 µM; MFC (Aspergillus fumigatus [26]): 12.2 ×10⁻² mM; MFC (Penicillium cyclopium [27]): 48.7 ×10⁻² mM; MIC (Micrococcus flavus [28]): 30.4 µM; MFC (Aspergillus niger [29]): 6.09 ×10⁻² mM; MIC (Penicillium ochrochloron [30]): 1.22 ×10⁻² mM; MIC (Aspergillus niger [31]): 2.23 ×10⁻² mM; MIC (Aspergillus versicolor [32]): 12.2 ×10⁻² mM
COc1cc2c(c([N+](=O)[O-])c1)NC(C)(C)c1ssc(=S)c1-2,88.1,176,4.41,88.1,17.6,2.35,4.41,176,176,132,8.81,8.81,176,176,88.1,352,176,3.23,6.46,88.1,MFC [21]: 8.81 ×10⁻² mM; MIC (Bacillus cereus [22]): 44.1 µM; MBC (Pseudomonas aeruginosa [23]): 176 µM; MFC (Trichoderma viride [24]): 4.41 ×10⁻² mM; MBC (Listeria monocytogenes [25]): 352 µM; MFC (Aspergillus fumigatus [26]): 35.2 ×10⁻² mM; MFC (Penicillium cyclopium [27]): 17.6 ×10⁻² mM; MIC (Micrococcus flavus [28]): 132 µM; MFC (Aspergillus niger [29]): 8.81 ×10⁻² mM; MIC (Penicillium ochrochloron [30]): 4.41 ×10⁻² mM; MIC (Aspergillus niger [31]): 4.41 ×10⁻² mM; MIC (Aspergillus versicolor [32]): 4.41 ×10⁻² mM
